In assay [1] the target is T1, serine racemase (SR) in PC-12 cells (Rattus norvegicus, UniProt Q76EQ0).
T1 sequence (Q76EQ0 1-333): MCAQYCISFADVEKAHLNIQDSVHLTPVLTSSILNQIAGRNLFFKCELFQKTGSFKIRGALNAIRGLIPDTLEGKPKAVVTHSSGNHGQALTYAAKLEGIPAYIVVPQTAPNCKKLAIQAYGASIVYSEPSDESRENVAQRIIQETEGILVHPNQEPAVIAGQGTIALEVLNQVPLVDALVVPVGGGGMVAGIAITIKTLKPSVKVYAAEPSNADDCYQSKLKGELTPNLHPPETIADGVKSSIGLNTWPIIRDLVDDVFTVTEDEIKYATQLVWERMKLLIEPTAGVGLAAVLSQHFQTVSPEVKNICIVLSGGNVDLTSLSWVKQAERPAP
Briefly: CE-LIF measurement of intra-cellular D-Ser production in PC-12 cells. The assay is classed as cell-based. The conditions noted are these: for intra-cellular D-Ser production: 36 h, PC-12, n = 3. In a few lines: (§1)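 PC-12 cells were kept in RPMI-1640 with 10% horse serum and 5% FBS, and 1321N1 cells in DMEM with 10% FBS. […] Pellets were spiked with D-Arg internal standard, ACN-extracted, dried and FITC-labelled. CE-LIF used 0.5 mM HP-β-CD in 80 mM borate, pH 9.3.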

Assay [2] has as its target T2, serine racemase (SR) in C6 cells (Rattus norvegicus, UniProt Q76EQ0).
T2 sequence (Q76EQ0 1-333): T1 sequence (Q76EQ0 1-333)
Put plainly: CE-LIF measurement of intra-cellular D-Ser production in C6 cells. The assay is classed as cell-based. The conditions noted are these: for intra-cellular D-Ser production: 36 h, C6, n = 3. The essentials: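 C6 cells in DMEM with L-Gln, 10% FBS and 1% penicillin/streptomycin were grown at 37 °C in 5% CO2 to >70% confluence. They were then incubated for 36 h in medium with substrate amino acid (0–20 mM) or inhibitor amino acid (0–8 mM), in triplicate. ACN extracts with D-Arg internal standard were FITC-labelled, then run by CE-LIF in 0.5 mM HP-β-CD/80 mM borate, pH 9.3. D-Ser was quantified by area ratio to FITC-D-Arg.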

Assay [3] has as its target T3, serine racemase (SR) in HepG2 cells (Homo sapiens, UniProt Q9GZT4).
T3 sequence (Q9GZT4 1-340): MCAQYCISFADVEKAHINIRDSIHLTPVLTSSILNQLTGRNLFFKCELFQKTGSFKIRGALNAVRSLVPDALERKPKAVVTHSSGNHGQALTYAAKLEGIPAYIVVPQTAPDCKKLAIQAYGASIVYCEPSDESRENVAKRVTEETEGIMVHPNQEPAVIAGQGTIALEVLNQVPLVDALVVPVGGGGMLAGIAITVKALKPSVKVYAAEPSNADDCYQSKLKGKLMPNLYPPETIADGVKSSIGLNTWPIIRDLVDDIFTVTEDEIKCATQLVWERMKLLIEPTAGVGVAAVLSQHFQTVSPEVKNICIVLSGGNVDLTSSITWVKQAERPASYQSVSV
Put plainly: CE-LIF measurement of intra-cellular D-Ser production in HepG2 cells. The assay is classed as cell-based. To be noted: for intra-cellular D-Ser production: 36 h, HepG2, n = 3. The essentials:
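Medium for HepG2 was EMEM with 1% L-Gln, 10% FBS, 1% sodium pyruvate and 1% penicillin/streptomycin. Cells at >70% confluence (37 °C, 5% CO2) were exposed for 36 h to medium with substrate amino acid (0–20 mM) or inhibitor amino acid (0–8 mM), in triplicate. Cell extracts in ACN with D-Arg internal standard were FITC-derivatized. CE-LIF used 0.5 mM HP-β-CD in 80 mM borate, pH 9.3, with D-Ser quantified against FITC-D-Arg.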

The target in assay [4] is T4, serine racemase (SR) in 1321N1 cells (Homo sapiens, UniProt Q9GZT4).
T4 sequence (Q9GZT4 1-340): T3 sequence (Q9GZT4 1-340)
Put plainly: CE-LIF measurement of intra-cellular D-Ser production in 1321N1 cells. The assay is classed as cell-based. To be noted: for intra-cellular D-Ser production: 36 h, 1321N1, n = 3. In a few lines:
as §1

In assay [5] the test system is SR protein (monomer and dimer) in PC-12 cells. Briefly: Western blot of SR protein expression in PC-12 cells. The assay is classed as cell-based, rat. To be noted: 36-h treatment; for expression of the SR dimer relative to control: normalized to β-actin, n=2. The essentials:
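Lysates were BCA-assayed, and 20 μg protein per lane was run on reducing 4–12% SDS-PAGE and moved to PVDF. Blots were blocked in 5% milk, probed with a […] SR antibody, then an HRP secondary, and detected by ECL. Bands were quantified by densitometry, normalised to β-actin, n=2.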
(In general: A western blot detects proteins with antibodies after separation by electrophoresis.)

Assay [6] deals with SR purified from mouse brain. To be noted: read-out: Km for L-Ser; cited from earlier work.
The test system of assay [7] is purified recombinant human SR. The conditions noted are these: read-out: Km for L-Ser; cited from earlier work.
A further assay has as its system primary microglia. To be noted: LPS 100 ng/ml; cited from earlier work.

Results on 2 compounds are retold here after publication PMC3270116 (Analytical Biochemistry, 2011).

“Also recorded” adds a separate entry of the source.

As for `N[C@@H](CO)C(=O)O` [L-Ser, L-serine], the EC50 in assay [1] was determined as 5.41 ± 0.76 mM; in assay [2], 9.37 ± 0.17 mM; in assay [3], 7.87 ± 2.09 mM; in assay [4], 9.16 ± 0.27 mM. In addition, the “intra-cellular D-Ser production” value stood at 16.48 ± 1.72 in assay [1] (L-Ser 2 mM in media); 21.97 ± 2.48 in assay [1] (L-Ser 4 mM in media); 29.51 ± 4.93 in assay [1] (L-Ser 6 mM in media); 31.46 ± 0.07 in assay [1] (L-Ser 8 mM in media); 36.49 ± 1.64 in assay [1] (L-Ser 10 mM in media); 38.01 ± 0.50 in assay [1] (L-Ser 15 mM in media). Further, the “intra-cellular D-Ser production” value is listed as 39.13 ± 0.36 in assay [1] (L-Ser 20 mM in media); 2.91 ± 0.17 in assay [2] (L-Ser 2 mM in media); 3.05 ± 0.08 in assay [2] (L-Ser 4 mM in media); 3.60 ± 0.14 in assay [2] (L-Ser 6 mM in media); 7.17 ± 0.27 in assay [2] (L-Ser 8 mM in media); 10.63 ± 0.45 in assay [2] (L-Ser 10 mM in media). Further, the “intra-cellular D-Ser production” value in assay [2] (L-Ser 15 mM in media) worked out at 15.64 ± 0.10; in assay [2] (L-Ser 20 mM in media) it was 16.07 ± 0.16; in assay [3] (L-Ser 2 mM in media) it was 15.48 ± 0.26; in assay [3] (L-Ser 4 mM in media), 16.21 ± 0.21; in assay [3] (L-Ser 6 mM in media), 17.53 ± 1.70; in assay [3] (L-Ser 8 mM in media) it was 18.50 ± 1.48. The “intra-cellular D-Ser production” value in assay [3] (L-Ser 10 mM in media) is reported as 20.10 ± 0.50; in assay [3] (L-Ser 15 mM in media), 21.81 ± 0.35; in assay [3] (L-Ser 20 mM in media), 26.28 ± 0.25; in assay [4] (L-Ser 2 mM in media), 8.13 ± 0.14; in assay [4] (L-Ser 4 mM in media), 9.26 ± 1.00; in assay [4] (L-Ser 6 mM in media) it was 9.46 ± 0.87. Besides, the “intra-cellular D-Ser production” value in assay [4] (L-Ser 8 mM in media) worked out at 9.54 ± 0.82; in assay [4] (L-Ser 10 mM in media), 19.57 ± 0.77; in assay [4] (L-Ser 15 mM in media), 21.94 ± 0.18; in assay [4] (L-Ser 20 mM in media), 22.31 ± 1.27. Besides, the “increase in intra-cellular D-Ser levels” value is recorded as 533% in assay [2] (C6, L-Ser 2.0 to 20.0 mM added to incubation buffer) and 50% in assay [3] (HepG2, L-Ser 2.0 to 20.0 mM added to incubation buffer). Also, the “SR dimer or SR monomer expression relative to control” value in assay [5] (PC-12, L-Ser 10 mM) is listed as “neither of these treatments produced a significant change; also recorded: without causing a significant change”. Moreover, the results for the Km in assay [6] and in assay [7] were 18 mM and 4 mM, respectively.

For lipopolysaccharide [LPS], the “increase in intra-cellular D-Ser concentration” value is listed as 2.5 fold in assay [1] (PC-12, LPS 10 ng/ml in incubation media) and 3.5 fold in assay [1] (PC-12, LPS 100 ng/ml in incubation media). In addition, the “expression of the SR dimer relative to control” value in assay [5] (PC-12, LPS 10 ng/ml) is recorded as 1.2 fold; in assay [5] (PC-12, LPS 100 ng/ml), 1.6 fold. In addition, the “D-Ser levels in the incubation media” value with primary microglia was “increased”. Also, the “expression of the dimeric form of SR” value with primary microglia is “increased”.

As usually defined, the EC50 is the concentration at which the effect is half-maximal. The low end stands for a more potent agent, the high end for a less potent agent. What is called Km is the concentration of substrate that gives half-maximal velocity.
